Values after ≈ are worked out from the molar mass of the structure shown.
What was measured:
[1] = target: SDH derived from Brassica oleracea (Cabbage) (Brassica oleracea, UniProt A0A0D3B707+A0A0D3E0G9+A0A0D3EGP9); experiment: SDH inhibition, DCIP method; type: biochemical; conditions: nontarget SDH
[2] = target: SDH derived from Venturia inaequalis (Venturia inaequalis, UniProt A0A0H4U4T0+A0A370JIY7+A0A8H3Z7E8); experiment: SDH inhibition, DCIP method; type: biochemical; conditions: read-out: SDH IC50
Brown rust (Wheat) = conditions: cited from earlier work
Marssonina blotch = experiment: Field trials, apple Marssonina blotch; type: in vivo; conditions: PARADE 15FL; field trials Aomori Prefecture 2010 and 2013
[3] = test system: SDH derived from Alternaria brassicae; experiment: SDH inhibition, DCIP method; type: biochemical; conditions: read-out: SDH IC50
[4] = target: SDH derived from Botrytis cinerea (Botrytis cinerea, UniProt A0A384J5E4+D2IH01+D2IH03); experiment: SDH inhibition, DCIP method; type: biochemical
[5] = target: SDH derived from Puccinia recondita (Puccinia triticina, UniProt A0A0C4ES27+A0A180H0E4+A0A915VLF5); experiment: SDH inhibition, DCIP method; type: biochemical; conditions: read-out: SDH IC50
[6] = target: SDH derived from Cucumis sativus (Cucumber) (Cucumis sativus, UniProt A0A0A0LBZ3+G3EIY8+G3EJ03); experiment: SDH inhibition, DCIP method; type: biochemical; conditions: nontarget SDH
SDH derived from Cucumis sativus (Cucumber), sequence (A0A0A0LBZ3 28-277): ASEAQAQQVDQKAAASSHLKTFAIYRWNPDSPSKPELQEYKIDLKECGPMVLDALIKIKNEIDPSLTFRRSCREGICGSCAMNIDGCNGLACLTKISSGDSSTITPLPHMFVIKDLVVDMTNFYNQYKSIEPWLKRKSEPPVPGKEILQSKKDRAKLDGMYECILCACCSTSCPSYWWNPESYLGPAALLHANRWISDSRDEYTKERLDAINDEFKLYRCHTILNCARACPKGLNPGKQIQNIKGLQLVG
SDH derived from Cucumis sativus (Cucumber), sequence (G3EIY8 1-105): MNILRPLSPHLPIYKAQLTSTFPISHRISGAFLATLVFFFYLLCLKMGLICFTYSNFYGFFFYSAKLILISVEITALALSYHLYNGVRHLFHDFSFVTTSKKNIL
SDH derived from Cucumis sativus (Cucumber), sequence (G3EJ03 1-144): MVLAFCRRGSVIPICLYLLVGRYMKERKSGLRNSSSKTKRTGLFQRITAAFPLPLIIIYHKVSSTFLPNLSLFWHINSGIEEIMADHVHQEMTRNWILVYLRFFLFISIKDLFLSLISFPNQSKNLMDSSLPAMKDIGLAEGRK
SDH derived from Cucumis sativus (Cucumber), sequence (A0A0A0KUM6 34-635 partner): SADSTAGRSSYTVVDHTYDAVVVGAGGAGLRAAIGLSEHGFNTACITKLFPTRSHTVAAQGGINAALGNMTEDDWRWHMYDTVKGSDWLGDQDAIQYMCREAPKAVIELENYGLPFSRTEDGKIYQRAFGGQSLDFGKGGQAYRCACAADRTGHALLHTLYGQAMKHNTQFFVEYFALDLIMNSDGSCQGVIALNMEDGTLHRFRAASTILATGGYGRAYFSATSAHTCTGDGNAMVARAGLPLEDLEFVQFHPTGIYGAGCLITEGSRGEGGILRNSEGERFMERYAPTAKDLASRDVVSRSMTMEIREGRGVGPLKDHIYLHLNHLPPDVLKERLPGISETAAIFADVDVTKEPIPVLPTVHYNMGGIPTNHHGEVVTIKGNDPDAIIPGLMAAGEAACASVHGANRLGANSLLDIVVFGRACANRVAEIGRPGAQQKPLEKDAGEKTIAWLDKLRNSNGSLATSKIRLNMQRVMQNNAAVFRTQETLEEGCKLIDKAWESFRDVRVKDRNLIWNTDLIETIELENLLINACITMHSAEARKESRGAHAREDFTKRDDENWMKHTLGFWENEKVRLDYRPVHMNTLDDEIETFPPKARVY

Solubility in water = type: physicochemical
Method in brief: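 Water solubility measured at 20°C, reported in mg/L.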

[7] = target: SDH derived from Blumeria graminis (Blumeria graminis, UniProt N1J5Q8+N1JC31+N1JIS1); experiment: SDH inhibition, DCIP method; type: biochemical
[8] = target: SDH derived from Magnaporthe oryzae (Pyricularia oryzae, UniProt A0ABQ8NN34+G4N2P5+G4NB04); type: biochemical; conditions: read-out: SDH IC50
[9] = target: SDH derived from Mus musculus (Mouse) (Mus musculus, UniProt Q9CQA3+Q9CXV1+Q9CZB0); experiment: SDH inhibition, DCIP method; type: biochemical
SDH derived from Mus musculus (Mouse), sequence (Q9CQA3 31-282): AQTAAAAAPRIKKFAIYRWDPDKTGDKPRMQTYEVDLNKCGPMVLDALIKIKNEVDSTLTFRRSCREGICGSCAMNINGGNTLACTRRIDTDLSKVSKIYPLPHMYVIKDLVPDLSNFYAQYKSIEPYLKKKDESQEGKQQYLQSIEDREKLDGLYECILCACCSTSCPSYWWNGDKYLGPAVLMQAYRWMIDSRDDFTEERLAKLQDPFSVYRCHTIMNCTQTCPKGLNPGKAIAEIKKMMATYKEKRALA
SDH derived from Mus musculus (Mouse), sequence (Q9CZB0 30-169): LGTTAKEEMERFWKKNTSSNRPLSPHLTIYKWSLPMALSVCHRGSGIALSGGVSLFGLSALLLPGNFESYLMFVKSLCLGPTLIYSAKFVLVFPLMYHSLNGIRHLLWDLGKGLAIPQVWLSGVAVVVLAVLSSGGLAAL
SDH derived from Mus musculus (Mouse), sequence (Q9CXV1 57-159): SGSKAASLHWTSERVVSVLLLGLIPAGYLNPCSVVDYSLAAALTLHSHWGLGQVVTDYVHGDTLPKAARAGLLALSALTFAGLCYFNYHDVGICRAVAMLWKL
SDH derived from Mus musculus (Mouse), sequence (Q8K2B3 43-664 partner): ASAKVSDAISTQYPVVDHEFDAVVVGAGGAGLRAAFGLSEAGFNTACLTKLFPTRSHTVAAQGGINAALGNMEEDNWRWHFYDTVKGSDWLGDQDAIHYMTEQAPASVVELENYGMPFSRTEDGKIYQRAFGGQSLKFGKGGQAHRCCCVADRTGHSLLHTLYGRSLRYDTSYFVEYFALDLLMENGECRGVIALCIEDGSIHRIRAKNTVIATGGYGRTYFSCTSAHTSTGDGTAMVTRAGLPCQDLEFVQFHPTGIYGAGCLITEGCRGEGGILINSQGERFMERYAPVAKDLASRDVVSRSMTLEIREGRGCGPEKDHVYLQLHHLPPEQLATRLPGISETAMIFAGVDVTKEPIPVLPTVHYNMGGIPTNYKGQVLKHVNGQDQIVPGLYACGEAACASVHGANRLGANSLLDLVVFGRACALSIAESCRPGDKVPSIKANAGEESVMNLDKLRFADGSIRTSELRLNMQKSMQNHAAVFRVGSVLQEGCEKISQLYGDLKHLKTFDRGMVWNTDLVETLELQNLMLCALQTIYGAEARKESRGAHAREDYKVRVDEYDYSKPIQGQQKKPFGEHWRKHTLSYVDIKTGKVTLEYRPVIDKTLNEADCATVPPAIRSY

[10] = target: SDH derived from Solanum lycopersicum (Tomato) (Solanum lycopersicum, UniProt D2KQI9+Q952Q7+Q952R1); experiment: SDH inhibition, DCIP method; type: biochemical; conditions: nontarget SDH
[11] = test system: SDH derived from Sclerotinia minor; experiment: SDH inhibition, DCIP method; type: biochemical; conditions: read-out: SDH IC50
[12] = test system: SDH derived from Pythium aphanidermatum; experiment: SDH inhibition, DCIP method; type: biochemical
Powdery mildew (Barley) = conditions: cited from earlier work
Gray mold (Cucumber) = conditions: cited from earlier work
Sclerotinia sclerotiorum = conditions: cited from earlier work
[13] = target: SDH derived from Rhizoctonia solani (Rhizoctonia solani, UniProt A0A074S2N8+A0A0B7FBK7+A0A0B7FK09); experiment: SDH inhibition, DCIP method; type: biochemical; conditions: read-out: SDH IC50
SDH derived from Rhizoctonia solani, sequence (A0A0B7FBK7 28-278): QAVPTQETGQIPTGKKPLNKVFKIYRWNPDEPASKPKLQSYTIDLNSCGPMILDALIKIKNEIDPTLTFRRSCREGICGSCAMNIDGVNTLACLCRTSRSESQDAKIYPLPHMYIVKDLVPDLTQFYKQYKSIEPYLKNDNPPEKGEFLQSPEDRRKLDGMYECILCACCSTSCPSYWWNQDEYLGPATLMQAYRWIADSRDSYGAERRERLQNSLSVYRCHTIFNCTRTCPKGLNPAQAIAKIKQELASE
SDH derived from Rhizoctonia solani, sequence (A0A074S2N8 37-180): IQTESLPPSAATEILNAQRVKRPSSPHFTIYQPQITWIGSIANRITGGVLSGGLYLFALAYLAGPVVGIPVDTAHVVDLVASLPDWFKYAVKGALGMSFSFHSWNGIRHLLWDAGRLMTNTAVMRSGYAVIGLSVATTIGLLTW
SDH derived from Rhizoctonia solani, sequence (A0A0B7FK09 30-176): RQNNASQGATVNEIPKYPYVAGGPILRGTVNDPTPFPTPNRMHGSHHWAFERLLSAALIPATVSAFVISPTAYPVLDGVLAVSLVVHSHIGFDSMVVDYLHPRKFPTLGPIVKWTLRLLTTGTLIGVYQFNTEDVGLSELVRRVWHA
SDH derived from Rhizoctonia solani, sequence (A0A0B7F7I9 28-643 partner): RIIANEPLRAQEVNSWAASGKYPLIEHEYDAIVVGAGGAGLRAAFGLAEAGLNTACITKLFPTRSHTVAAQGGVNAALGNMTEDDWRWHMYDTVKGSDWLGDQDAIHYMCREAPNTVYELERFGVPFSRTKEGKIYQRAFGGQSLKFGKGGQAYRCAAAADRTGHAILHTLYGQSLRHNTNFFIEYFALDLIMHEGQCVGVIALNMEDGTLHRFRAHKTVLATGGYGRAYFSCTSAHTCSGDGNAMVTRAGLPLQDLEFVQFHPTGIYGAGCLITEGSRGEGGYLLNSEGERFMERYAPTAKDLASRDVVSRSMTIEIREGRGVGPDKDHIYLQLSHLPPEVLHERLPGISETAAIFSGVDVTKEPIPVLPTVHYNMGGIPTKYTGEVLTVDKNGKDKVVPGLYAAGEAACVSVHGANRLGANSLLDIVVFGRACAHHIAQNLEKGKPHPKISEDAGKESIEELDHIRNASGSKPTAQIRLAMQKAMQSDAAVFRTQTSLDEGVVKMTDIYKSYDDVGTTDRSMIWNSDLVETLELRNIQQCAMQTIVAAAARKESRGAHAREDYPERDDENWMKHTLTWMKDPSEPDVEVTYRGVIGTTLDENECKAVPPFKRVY

SDH derived from Brassica oleracea (Cabbage), sequence (A0A0D3E0G9 29-281): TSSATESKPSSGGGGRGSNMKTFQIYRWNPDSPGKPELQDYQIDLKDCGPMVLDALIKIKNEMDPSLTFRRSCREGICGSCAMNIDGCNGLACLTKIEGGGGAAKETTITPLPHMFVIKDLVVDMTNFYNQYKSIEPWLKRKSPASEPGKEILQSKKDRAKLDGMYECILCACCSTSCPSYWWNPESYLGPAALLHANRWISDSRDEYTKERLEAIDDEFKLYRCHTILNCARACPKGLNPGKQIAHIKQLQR
SDH derived from Brassica oleracea (Cabbage), sequence (A0A0D3EGP9 103-213): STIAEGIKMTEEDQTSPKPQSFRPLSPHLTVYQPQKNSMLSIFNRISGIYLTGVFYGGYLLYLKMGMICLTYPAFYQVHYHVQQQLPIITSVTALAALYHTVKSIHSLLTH
SDH derived from Brassica oleracea (Cabbage), sequence (A0A0D3B707 83-139): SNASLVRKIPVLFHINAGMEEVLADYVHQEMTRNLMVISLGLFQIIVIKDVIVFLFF
SDH derived from Brassica oleracea (Cabbage), sequence (A0A0D3D8D6 28-626 partner): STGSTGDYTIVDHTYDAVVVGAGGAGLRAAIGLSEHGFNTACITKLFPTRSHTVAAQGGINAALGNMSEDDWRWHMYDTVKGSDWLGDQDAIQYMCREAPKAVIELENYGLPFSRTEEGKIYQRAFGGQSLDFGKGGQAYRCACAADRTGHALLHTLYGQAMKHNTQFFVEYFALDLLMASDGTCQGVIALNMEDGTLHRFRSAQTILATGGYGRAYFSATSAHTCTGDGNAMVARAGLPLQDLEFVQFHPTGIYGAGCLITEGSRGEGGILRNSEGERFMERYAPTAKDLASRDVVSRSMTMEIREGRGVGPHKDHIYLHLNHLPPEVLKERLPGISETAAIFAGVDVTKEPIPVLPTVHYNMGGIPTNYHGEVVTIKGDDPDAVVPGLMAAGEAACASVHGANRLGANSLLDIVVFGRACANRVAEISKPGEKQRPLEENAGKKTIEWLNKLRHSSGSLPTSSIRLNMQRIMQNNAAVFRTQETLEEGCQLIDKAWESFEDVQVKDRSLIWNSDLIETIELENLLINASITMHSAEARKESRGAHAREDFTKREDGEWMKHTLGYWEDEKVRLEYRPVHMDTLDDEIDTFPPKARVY

Structure (SMILES): O=C(Nc1ccccc1-c1ccc(F)c(F)c1)c1nccnc1C(F)(F)F [Compound 9, N-(3′,4′-difluorobiphenyl-2-yl)-3-(trifluoromethyl)pyrazine-2-carboxamide]
- SDH inhibitory activity [1]: did not show any inhibitory activity
- IC50 [2]: 18.9 nM
- Fungicidal activity EC80, Brown rust (Wheat) (Brown rust (Wheat)): 0.5–2 mg a.i./L
- residual activity against Marssonina blotch of apple (Marssonina blotch): excellent residual activity
- IC50 [3]: 2.1 nM
- IC50 [4]: 4.1 nM
- IC50 [5]: 14.4 nM
- SDH inhibitory activity [6]: did not show any inhibitory activity
- solubility (Solubility in water): 2.32 µg/mL (≈ 6.12 µM)
- IC50 [7]: 5.8 nM
- IC50 [8]: 2500 nM
- IC50 [9]: > 32000 nM
- SDH inhibitory activity ([9]; nontarget SDH, mice): did not show any inhibitory activity
- SDH inhibitory activity [10]: did not show any inhibitory activity
- IC50 [11]: 0.7 nM
- SDH inhibitory activity ([12]; oomycete Pythium aphanidermatum): no inhibitory activity
- IC50 ([12]; read-out: SDH IC50, Pythium aphanidermatum): > 8000 nM
- Fungicidal activity EC80, Powdery mildew (Barley) (Powdery mildew (Barley)): 0.5–2 mg a.i./L
- Fungicidal activity EC80, Gray mold (Cucumber) (Gray mold (Cucumber)): 2–10 mg a.i./L
- inhibition activity against apothecium formation (Sclerotinia sclerotiorum): exhibits inhibition activity
- IC50 [13]: 5.9 nM
